# The entries come from a sample that favours hits as a whole.
# p-CIP stab down: p/CIP protein destabilization. Q05BA5. F442A p/CIP-EGFP cells, EGFP fluorescence, 16 h. decrease of EGFP signal, % at 10 µM. 0.01% of 290,000 active;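 active = EGFP signal decrease of at least 30% at 10 µM or well 3 SD below plate mean, unless failing retest; inactive = the rest, including hits failing retest or dose response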
# Hep lipid drop: modulators of hepatic lipid droplet formation; AML12 mouse hepatocytes, oleate lipid droplets, BODIPY imaging; inhibition, % at 6.5 µM; 0.4% of 240,000 active;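 active = lipid droplet intensity inhibited by at least 50%, with more than 500 cells counted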
#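 Technique: fluorescence imaging, 20x objective, two fields per well / Assay system: AML12 hepatocytes (mouse) / Measure: % inhibition of lipid droplet signal / Doses: 6.5 µM single-point dosing / Incubation: overnight exposure / Reagent: 100 µM oleic acid challenge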
# Mdm2 ligase inh: blocks human Mdm2 ubiquitin ligase activity | Q00987 | 0.11% of 210,000 active | signal enhancement, % at 5 µM | cell-based MDM2 ubiquitination luciferase reporter, 2 h; 0 = plate control, 100 = twice control, blank-subtracted;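 active = signal enhancement of 30% or more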;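 note: luminescence tracks abundance of the self-degrading MDM2-luciferase fusion protein; higher signal means inhibition of MDM2 E3 ligase activity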
#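 test system = mammalian cells stably expressing self-ubiquitinating, self-degrading MDM2 E3–luciferase fusion | quantity = 2000 cells/well | incubation = cell settling 4 h, compound treatment 2 h, both 37 °C | signal = luminescence with SteadyLite reagent, 15 min at room temperature | evaluation = % enhancement relative to plate controls after blank subtraction | benchmarks = plate controls and plate blanks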
# Lipid drop inh: confirmation of inhibitors of hepatic lipid droplet formation. shares compounds with Hep lipid drop. 65% of 870 active. inhibition, % at 5.2 µM. AID 463183. AML12 mouse hepatocytes, BODIPY lipid droplet imaging; droplets induced with 100 µM oleic acid;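 active = inhibition of lipid droplet metric at least 50%, with more than 300 cells in each of four replicates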;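 note: plate controls were DMSO with oleic acid for no effect and 5 µM Triacsin-C for full effect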
# AML12 tox img: AML12 hepatocyte cytotoxicity (counter-screen); z-score at 5 µM; AML12 mouse hepatocytes, DAPI nuclear morphology cytotoxicity imaging; hits give high values; cells fed 100 µM oleate overnight; 3% of 870 active; shares compounds with Hep lipid drop; AID 463200; in the data active = z-score above about 6.3;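 note: compound exposure lasted overnight at 37 °C before fixation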
# AML12 tox conf: AML12 hepatocyte cytotoxicity, confirmed | shares compounds with Hep lipid drop | AML12 mouse hepatocyte viability, ATP luminescence; cells loaded with 100 µM oleic acid | cytotoxicity, % at 50 µM | 530 tested, under 10 active | AID 463219;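 active = cytotoxicity above 50% in each of four replicates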;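 note: compound exposure lasted overnight at 37 °C before the ATP read; 0% = DMSO-treated cells and 100% = wells with no cells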
# An asterisk follows results filed as active; . = not tested or not shown.
SMILES,p-CIP stab down,Hep lipid drop,Mdm2 ligase inh,Lipid drop inh,AML12 tox img,others
CC(C)c1ccc(NC(=O)[C@@H]2CCC(=O)N2C2OC(=O)c3ccccc32)cc1 (some centres undefined),7.1,-7.2,.,.,.,
Cc1ncc(C(=O)O)c(C(=O)O)c1N,-1.3,1.3,.,.,.,
C=CCOn1c(=O)c(-c2ccc(OCC)cc2)[n+]([O-])c2ccccc21,-7.3,-4.1,.,.,.,
CCC(C(=O)NCc1ccc(C)o1)n1nc(C)c2c(C)n(-c3ccccc3)nc2c1=O (centres undefined),-6.8,24.5,.,.,.,
Cc1ccc(C(=O)CC2(O)C(=O)N(Cc3ccccc3)c3ccccc32)o1 (centres undefined),-1.5,-10.1,-22.1,.,.,
COc1cc(C2C3=C(CC(C)(C)CC3=O)N(C)C3=C2C(=O)CC(C)(C)C3)cc(Br)c1O,6.0,-11.4,.,.,.,
COc1ccc(NC(=O)Nc2ccc([N+](=O)[O-])cc2)cn1,-6.4,-2.9,.,.,.,
CCCCOC(=O)/C=C\C(=O)NC(N)=O,-18.2,-4.7,-7.2,.,.,
CNC(=S)N1CCc2cc(OC)c(OC)cc2C1COc1ccc(OC)cc1 (centres undefined),2.3,12.6,11.6,.,.,
Cc1ccc(C(=O)CC2(O)C(=O)N(CCc3ccccc3)c3ccc(Br)cc32)o1 (centres undefined),10.3,53.4*,-1.0,82.8*,-0.621,AML12 tox conf=4.3
CCOc1cc(C(=O)OCC(=O)Nc2cc(C)on2)ccc1OCC(C)C,10.4,16.1,-2.5,.,.,
CCOc1ccc(C2=NNC(c3cccs3)=Nc3ccc(OC)cc32)cc1OCC,2.9,55.2*,-4.6,71.3*,0.571,AML12 tox conf=19.9
O=C(O)CCCC(=O)Nc1ccc(Br)cc1C(=O)O,-7.1,52.5*,-9.8,7.3,0.0744,
Cc1cc(C(=O)NC2CCCc3c2cnn3-c2ccc(C(C)(C)C)cc2)nn1C (centres undefined),-24.8,-7.0,.,.,.,
Cc1coc2cc3oc(=O)cc(C)c3cc12,-2.0,52.5*,-11.1,-22.0,0.568,
COc1ccc(OC)c(NC(=O)c2ccccc2SC)c1,-9.3,-0.8,-17.4,.,.,
CCOc1cccc(C(=O)Nc2ccc(N3CCN(S(C)(=O)=O)CC3)cc2)c1,-2.3,-0.6,-17.8,.,.,
COc1ccc(CN(C)C(=O)CNC(=O)Cc2cccc3ccccc23)c(OC)c1OC,-7.1,52.8*,.,82.5*,-0.31,AML12 tox conf=15.5
CCOc1cc2[nH]c(=O)n(CCCC(=O)NCc3ccco3)c(=O)c2cc1OCC,4.1,.,-3.9,.,.,
CCOc1ccc(CN(C)C(=O)CNC(=O)C2CCCCC2)cc1OC,-5.7,22.6,.,.,.,
Nc1nc(-c2ccc(Cl)cc2)c(N=Nc2ccc(S(=O)(=O)N3CCOCC3)cc2)s1,6.7,64.7*,-2.8,33.2,0.732,
Cc1cc(N2CCOCC2)n2nc(C(F)(F)F)c(-c3ccccc3)c2n1,5.2,36.9,.,.,.,
COc1cccc(N2CCN(c3ccc4nnc(CCC(=O)Nc5ccccc5OC)n4n3)CC2)c1,-9.5,-49.0,.,.,.,
Cc1onc(-c2ccccc2)c1C(=O)N1CCCC(C(F)(F)F)C1 (centres undefined),9.3,-25.4,.,.,.,
Cc1cc(N(CCO)CCO)ccc1N=Nc1cc(F)ccc1F,18.7,114.8*,-0.5,111.8*,0.882,AML12 tox conf=20.0
SMILES,p-CIP stab down,Hep lipid drop,Mdm2 ligase inh,Lipid drop inh,AML12 tox img,others
Cc1occc1C(=O)N/N=C/c1ccc(OCc2ccccc2)cc1,-1.5,59.6*,-4.9,16.6,0.705,
Nc1nc(-c2ccccc2)c(N=Nc2cccc3ccccc23)s1,20.1,113.0*,-3.3,114.7*,0.425,AML12 tox conf=43.5
Cc1cc(C)c(S(=O)(=O)Nc2cccc(S(=O)(=O)N3CCOCC3)c2)c(C)c1,-0.3,-8.7,.,.,.,
CCn1c(SCC(=O)Nc2cc(C)on2)nc2c(c1=O)SCC2,13.8,-4.6,.,.,.,
COC(=O)c1ccccc1NC(=O)Nc1c(C)n(C)n(-c2ccccc2)c1=O,-0.5,15.5,.,.,.,
N/C(Cc1ccc(Cl)cc1Cl)=N\OC(=O)c1ccc(Br)o1,-6.1,57.1*,.,2.0,-0.224,
N#Cc1ccc(C(=O)Nc2cccc3ccccc23)c(F)c1,7.3,-0.3,.,.,.,
COc1ccc(CCNC(=O)CN2CCN(Cc3ccccc3F)C2=O)cc1OC,-1.0,9.2,-6.1,.,.,
CCN(CC)C(=O)CC(c1ccc(OC)cc1)c1c(OC)cc(OC)c2ccc(=O)oc12 (centres undefined),-2.1,64.4*,5.6,9.1,0.445,
COc1ccc(C)cc1NC(=O)CCNS(=O)(=O)c1ccc2c(c1)CCC(=O)N2,1.7,-9.9,.,.,.,
Cc1cc(C)n2nc(C(=O)N/N=C/c3c4ccccc4cc4ccccc34)nc2n1,-7.2,65.5*,-16.5,103.3*,0.302,AML12 tox conf=37.9
COc1cccc(C(=O)Nc2sc(C(C)C)cc2C(N)=O)c1OC,7.5,13.3,.,.,.,
CCOCCCNC(=O)C1CCN(C(=O)Nc2ccc(C)cc2)CC1,-6.7,.,.,.,.,
CSc1ccccc1NC(=S)Nc1ccc(S(N)(=O)=O)cc1,-6.7,6.4,-7.2,.,.,
COc1ccc(N=C/C=C2/C=C(c3ccccc3)OC(C)(C)O2)cc1,-10.7,61.2*,5.3,-8.2,-0.0539,
C[C@]12CCC(=O)C=C1CC[C@@H]1[C@@H]2[C@@H](O)C[C@@]2(C)[C@H]1CC[C@]2(O)C(=O)COC(=O)CCC(=O)O,-0.9,1.3,.,.,.,
CCCc1cc(N2CCOCC2)n2nc(C)c(-c3ccccc3)c2n1,-4.8,63.7*,.,96.1*,0.76,AML12 tox conf=-1.7
OCC[C@@H]1C[C@@H](O)[C@H](O)[C@]2(CCc3ccccc3O2)O1,-3.7,6.3,.,.,.,
COc1ccccc1N1CCN(c2nc3ccccn3c(=O)c2C=O)CC1,5.2,-5.6,-7.1,.,.,
O=C(CCn1c(=O)oc2ccccc21)Nc1cccc([N+](=O)[O-])c1,-6.9,-10.1,.,.,.,
CC(C)(C)C(=O)Nc1nc2c(s1)COc1ccccc1-2,4.4,54.8*,-25.3,105.7*,-0.723,AML12 tox conf=0.3
N#CC(c1ccc(Cl)cc1)c1ccc2c(C(F)(F)F)cc(C(F)(F)F)nc2n1 (centres undefined),-5.5,59.1*,-6.3,-68.5,6.24*,
CCOCCCn1c(SCC(=O)Nc2ccccc2OC)nc2ccccc2c1=O,0.2,4.9,.,.,.,
CC(Cc1nnc(SCC(=O)O)n1N)c1ccccc1 (centres undefined),-3.7,.,.,.,.,
COc1ccc(C(C(=O)NC(C)(C)C)N(Cc2ccccc2)C(=O)CCC(=O)Nc2cc(C)on2)cc1 (centres undefined),-9.0,65.6*,-8.9,70.1*,-0.481,AML12 tox conf=6.8
CCOc1ccc(CCNC(=O)COC(=O)c2cccnc2OCC)cc1OCC,-11.4,98.0*,8.6,104.8*,-0.533,AML12 tox conf=9.1
Cc1cc(C)c(NC(=O)C2c3ccccc3Oc3ccccc32)c(C)c1,-0.5,-5.7,-12.9,.,.,
FC(F)(F)c1cc(C(F)(F)F)c2ccc(N3CCN(c4ccc(Cl)cc4)CC3)nc2n1,-1.0,.,-4.9,.,.,
Cc1ccc(C2=NC3(CCCCC3)N=C2SCC(=O)Nc2ccc3c(c2)OCCO3)cc1,-8.1,54.2*,.,70.1*,-0.268,AML12 tox conf=-9.0

# From PubChem BioAssay
